Results taken from ChEMBL document CHEMBL3244412, “Benzopyrones. 14. Synthesis and antiallergic properties of some N-tetrazolylcarboxamides and related compounds” (1978).
≈ marks a conversion by molar mass, not a printed value.

Assays:
Rattus norvegicus [1] = assay: Antiallergic activity in rat assessed as inhibition of DNP-ovalbumin-induced passive cutaneous anaphylaxis at 5 mg/kg, iv after 30 mins relative to control; assay type: functional; conditions: 0.5 h
Outline: (§1)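 Female albino rats (groups of four) were shaved and sensitized by dorsal intradermal injection of 0.1 mL diluted rat reaginic anti-DNP-ovalbumin serum, raised with Bordetella pertussis adjuvant. After 48 h they were challenged iv with 2 mg DNP-ovalbumin in 0.5 mL 1% Evans blue/saline, with the compound given iv in aqueous solution at the same time. After 30 min, skin weals were scored visually on a 5-point scale; % inhibition was taken versus vehicle controls.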

[2] = Antianaphylactic activity in rat mast cells assessed as inhibition of DNP-ovalbumin-induced histamine release after 15 mins by superfusion assay; assay type: functional; conditions: Mast cell, 0.25 h, read-out: ED50 (the source's name)
Outline: (§2)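 Peritoneal and pleural cells from male albino rats were washed, sensitized with 1:10 rat reaginic anti-DNP-ovalbumin serum for 2 h at 37 °C, and resuspended at 1.2-1.7 × 10⁵ mast cells/mL. Compound and DNP-ovalbumin were added together and incubated for 15 min at 37 °C. Supernatant (free) and lysed-cell (residual) histamine were assayed by guinea pig ileum superfusion bioassay. Inhibition of net histamine release was used to derive EC50 from dose ranging against the reference compound.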

[3] = Antianaphylactic activity in rat mast cells assessed as inhibition of DNP-ovalbumin-induced histamine release after 15 mins by superfusion assay relative to 4-oxo-N-(5-tetrazolyl)-4H-l-benzopyran-2-carboxamide; assay type: functional, Mast cell; outline: as §2
Rattus norvegicus [4] = assay: Antiallergic activity in rat assessed as inhibition of DNP-ovalbumin-induced passive cutaneous anaphylaxis at 1 mg/kg, iv after 30 mins relative to control; assay type: functional; conditions: Rattus norvegicus, iv, 0.5 h; outline: as §1
Rattus norvegicus [5] = assay: Antiallergic activity in po dosed rat assessed as inhibition of DNP-ovalbumin-induced passive cutaneous anaphylaxis administered 10 mins prior to DNP-ovalbumin-challenge; assay type: functional
Outline: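 This rat passive cutaneous anaphylaxis model used reaginic anti-DNP-ovalbumin serum given intradermally, iv DNP-ovalbumin with Evans blue 48 h later, and weal scoring. Rats were starved overnight and dosed orally with the compound in aqueous solution 10 min before iv antigen challenge. ED50 was calculated with 95% confidence limits, assuming a log-linear dose response.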

Rattus norvegicus [6] = assay: Antiallergic activity in iv dosed rat assessed as inhibition of DNP-ovalbumin-induced passive cutaneous anaphylaxis after 30 mins; assay type: functional; conditions: 0.5 h; outline: as §1
Homo sapiens [7] = species on record: Homo sapiens; assay: Antianaphylactic activity in human lung fragments assessed as inhibition of sheep anti-human IgE-induced histamine release at 0.18 ug/ml treated 10 mins prior to sheep anti-human IgE-challenge measured after 15 mins by superfusion assay relative to control; assay type: functional
Outline: (§3)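 Human lung fragments in Tyrode's solution were incubated with the compound for 10 min, then challenged with sheep anti-human IgE and centrifuged for 15 min after challenge. Free and residual histamine were measured by superfusion bioassay on atropine-treated guinea pig ileum. % release and % inhibition were calculated from net release. Values are means of three experiments, each in duplicate.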

Homo sapiens [8] = species on record: Homo sapiens; assay: Antianaphylactic activity in human lung fragments assessed as inhibition of sheep anti-human IgE-induced histamine release at 18 ug/ml treated 10 mins prior to sheep anti-human IgE-challenge measured after 15 mins by superfusion assay relative to control; assay type: functional; outline: as §3
Homo sapiens [9] = species on record: Homo sapiens; assay: Antianaphylactic activity in human lung fragments assessed as inhibition of sheep anti-human IgE-induced histamine release treated 10 mins prior to sheep anti-human IgE-challenge measured after 15 mins by superfusion assay; assay type: functional; outline: as §3
Homo sapiens [10] = species on record: Homo sapiens; assay: Antianaphylactic activity in human lung fragments assessed as inhibition of sheep anti-human IgE-induced histamine release at 1.8 ug/ml treated 10 mins prior to sheep anti-human IgE-challenge measured after 15 mins by superfusion assay relative to control; assay type: functional; outline: as §3
Homo sapiens [11] = species on record: Homo sapiens; assay: Antianaphylactic activity in human lung fragments assessed as inhibition of sheep anti-human IgE-induced histamine release at 180 ug/ml treated 10 mins prior to sheep anti-human IgE-challenge measured after 15 mins by superfusion assay relative to control; assay type: functional; outline: as §3

## O=C(Cc1nnn[nH]1)Nc1coc2ccccc2c1=O
Rattus norvegicus [1]
  inhibition in vivo at 5 mg/kg: 0%
[2]
  EC50: > 18 µg/mL
[3]
  fold change (potency relative to reference compound): <0.005

## O=c1c(-n2nn[nH]c2=O)coc2ccccc12
Rattus norvegicus [1]
  inhibition in vivo at 5 mg/kg: 75%
[2]
  EC50: 5 µg/mL (≈ 21.7 µM)
[3]
  fold change (potency relative to reference compound): 0.01

## O=C(Nc1nnn[nH]1)c1coc(=O)c2ccccc12
[2]
  EC50: > 18 µg/mL
[3]
  fold change (potency relative to reference compound): <0.005
Rattus norvegicus [4]
  inhibition in vivo at 1 mg/kg: 0%

## Cc1c(C(=O)Nc2nnn[nH]2)oc2ccccc2c1=O
[2]
  EC50: 0.4 µg/mL (≈ 1.47 µM)
[3]
  fold change (potency relative to reference compound): 1
Rattus norvegicus [4]
  inhibition in vivo at 1 mg/kg: 70%

## Cc1ccc2oc(C(=O)Nc3nnn[nH]3)c(-c3ccccc3)c(=O)c2c1
[2]
  EC50: 8 µg/mL (≈ 23 µM)
[3]
  fold change (potency relative to reference compound): 0.005
Rattus norvegicus [4]
  inhibition in vivo at 1 mg/kg: 50%

## CN1CCN(C(=O)c2coc3ccccc3c2=O)CC1.Cl
[2]
  EC50: 14 µg/mL
[3]
  fold change (potency relative to reference compound): 0.007
Rattus norvegicus [4]
  inhibition in vivo at 1 mg/kg: 20%

## O=C(Nc1nnn[nH]1)c1oc2ccccc2c(=O)c1NCCO
[2]
  EC50: 0.085 µg/mL (≈ 0.269 µM)
[3]
  fold change (potency relative to reference compound): 0.18
Rattus norvegicus [4]
  inhibition in vivo at 1 mg/kg: 100%

## O=C(O)CCCNC(=O)c1cc(=O)c2ccccc2o1
[2]
  EC50: > 18 µg/mL
[3]
  fold change (potency relative to reference compound): <0.005
Rattus norvegicus [4]
  inhibition in vivo at 1 mg/kg: 0%

## O=C(Nc1nnn[nH]1)c1cc(=O)c2ccc(O)cc2o1
[2]
  EC50: 0.11 µg/mL (≈ 0.403 µM)
[3]
  fold change (potency relative to reference compound): 0.77
Rattus norvegicus [4]
  inhibition in vivo at 1 mg/kg: 65%

## O=C(Nc1nccs1)c1cc(=O)c2ccccc2o1
[2]
  EC50: > 18 µg/mL
[3]
  fold change (potency relative to reference compound): <0.005
Rattus norvegicus [4]
  inhibition in vivo at 1 mg/kg: 15%

## O=C(/C=C/c1coc2ccccc2c1=O)Nc1nnn[nH]1
[2]
  EC50: 6 µg/mL (≈ 21.2 µM)
[3]
  fold change (potency relative to reference compound): <0.005
Rattus norvegicus [4]
  inhibition in vivo at 1 mg/kg: 65%

## O=C(Nc1nnn[nH]1)c1cc(=O)c2ccccc2o1
Rattus norvegicus [5]
  ED50: 21 mg/kg
[2]
  EC50: 0.08 µg/mL (≈ 0.311 µM)
Rattus norvegicus [6]
  ED50: 0.037 mg/kg
Homo sapiens [7]
  inhibition: 5%
Homo sapiens [8]
  inhibition: 43.3%
Homo sapiens [9]
  inhibition: Dose-dependent effect
[3]
  fold change (potency relative to reference compound): 1
Rattus norvegicus [4]
  inhibition in vivo at 1 mg/kg: 100%
Homo sapiens [10]
  inhibition: 46.4%
Homo sapiens [11]
  inhibition: 61.6%

## Cc1ccc2oc(C(=O)O)c(-c3ccccc3)c(=O)c2c1
[2]
  EC50: > 18 µg/mL
[3]
  fold change (potency relative to reference compound): <0.005
Rattus norvegicus [4]
  inhibition in vivo at 1 mg/kg: 0%

## Cc1ccc2c(=O)cc(C(=O)Nc3nnn[nH]3)oc2c1
[2]
  EC50: 0.58 µg/mL (≈ 2.14 µM)
[3]
  fold change (potency relative to reference compound): 0.19
Rattus norvegicus [4]
  inhibition in vivo at 1 mg/kg: 75%

## O=C(NCCO)c1ccc2oc(C(=O)NCCO)cc(=O)c2c1
[2]
  EC50: > 18 µg/mL
[3]
  fold change (potency relative to reference compound): <0.005
Rattus norvegicus [4]
  inhibition in vivo at 1 mg/kg: 15%

## O=c1c(/C=N/O)coc2ccccc12
[2]
  EC50: > 18 µg/mL
[3]
  fold change (potency relative to reference compound): 0.0006
Rattus norvegicus [4]
  inhibition in vivo at 1 mg/kg: 25%

## CCOC(=O)C(=O)Nc1ccc2oc(C(=O)OCC)cc(=O)c2c1
[2]
  EC50: 12 µg/mL (≈ 36 µM)
[3]
  fold change (potency relative to reference compound): 0.005
Rattus norvegicus [4]
  inhibition in vivo at 1 mg/kg: 65%

## O=C(Nc1nc[nH]n1)c1cc(=O)c2ccccc2o1
[2]
  EC50: 5 µg/mL (≈ 19.5 µM)
[3]
  fold change (potency relative to reference compound): 0.002
Rattus norvegicus [4]
  inhibition in vivo at 1 mg/kg: 0%

## O=C(Nc1nnn[nH]1)c1oc2ccccc2c(=O)c1N1CCOCC1
[2]
  EC50: > 18 µg/mL
[3]
  fold change (potency relative to reference compound): <0.005
Rattus norvegicus [4]
  inhibition in vivo at 1 mg/kg: 10%

## O=C(Nc1nnn[nH]1)c1cc(=O)c2cc([N+](=O)[O-])ccc2o1
[2]
  EC50: 5.5 µg/mL (≈ 18.2 µM)
[3]
  fold change (potency relative to reference compound): 0.01
Rattus norvegicus [4]
  inhibition in vivo at 1 mg/kg: 15%

## COc1ccc2c(=O)cc(C(=O)Nc3nnn[nH]3)oc2c1
[2]
  EC50: 0.048 µg/mL (≈ 0.167 µM)
[3]
  fold change (potency relative to reference compound): 1.8
Rattus norvegicus [4]
  inhibition in vivo at 1 mg/kg: 75%

## Cc1ccc2oc(C(=O)Nc3nnn[nH]3)cc(=O)c2c1
[2]
  EC50: 0.075 µg/mL (≈ 0.277 µM)
[3]
  fold change (potency relative to reference compound): 1.2
Rattus norvegicus [4]
  inhibition in vivo at 1 mg/kg: 75%

## O=C(O)c1ccc2occc(=O)c2c1
[2]
  EC50: > 18 µg/mL
[3]
  fold change (potency relative to reference compound): <0.005
Rattus norvegicus [4]
  inhibition in vivo at 1 mg/kg: 0%

## O=C(Nc1nnn[nH]1)c1cc2ccccc2c(=O)o1
[2]
  EC50: > 18 µg/mL
[3]
  fold change (potency relative to reference compound): <0.005
Rattus norvegicus [4]
  inhibition in vivo at 1 mg/kg: 0%

## O=C([O-])c1cc(=O)c2c(OCC(O)COc3cccc4oc(C(=O)[O-])cc(=O)c34)cccc2o1.[Na+].[Na+] [CROMOLYN SODIUM]
[2]
  EC50: 2.55 µg/mL
[3]
  fold change (potency relative to reference compound): 0.02
Rattus norvegicus [4]
  inhibition in vivo at 1 mg/kg: 40%

## CCOC(=O)c1cc(=O)c2cc(NC(=O)Cc3nnn[nH]3)ccc2o1
[2]
  EC50: 11 µg/mL (≈ 32 µM)
[3]
  fold change (potency relative to reference compound): 0.005
Rattus norvegicus [4]
  inhibition in vivo at 1 mg/kg: 65%
